This is an account of results in ChEMBL document CHEMBL3745614, “Potent and selective N-(4-sulfamoylphenyl)thiourea-based GPR55 agonists” (Eur J Med Chem, 2016).

Each structure is given as a SMILES string. Active and inactive are the calls of the source. No cut-off for these calls is given here.

The target of assay [1] is T1, Sodium- and chloride-dependent glycine transporter 1 (Homo sapiens, UniProt P48067).
T1 sequence (P48067 whole entry): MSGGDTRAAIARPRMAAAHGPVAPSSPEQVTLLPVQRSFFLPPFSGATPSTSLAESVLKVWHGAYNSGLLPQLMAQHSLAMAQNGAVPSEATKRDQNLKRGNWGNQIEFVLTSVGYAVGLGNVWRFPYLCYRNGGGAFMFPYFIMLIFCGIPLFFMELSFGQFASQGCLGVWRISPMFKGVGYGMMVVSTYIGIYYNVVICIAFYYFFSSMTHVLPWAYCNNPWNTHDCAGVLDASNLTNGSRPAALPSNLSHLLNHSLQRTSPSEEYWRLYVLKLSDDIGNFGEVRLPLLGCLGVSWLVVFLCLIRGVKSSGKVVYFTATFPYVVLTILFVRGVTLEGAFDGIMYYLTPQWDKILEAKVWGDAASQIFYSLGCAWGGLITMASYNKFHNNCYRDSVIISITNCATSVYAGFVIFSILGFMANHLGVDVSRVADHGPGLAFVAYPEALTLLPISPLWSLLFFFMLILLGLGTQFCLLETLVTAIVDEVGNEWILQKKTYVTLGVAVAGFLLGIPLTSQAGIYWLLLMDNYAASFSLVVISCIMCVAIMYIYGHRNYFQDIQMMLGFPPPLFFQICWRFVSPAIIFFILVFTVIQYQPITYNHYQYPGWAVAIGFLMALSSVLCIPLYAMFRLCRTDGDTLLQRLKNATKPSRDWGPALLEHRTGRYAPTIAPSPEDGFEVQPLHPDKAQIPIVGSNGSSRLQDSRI
Description: Inhibition of GlyT1 (unknown origin) expressed in HEK293 cells by scintillation proximity assay. It counts as cell-based.

The target in assay [2] is T2, G-protein coupled receptor 55 (Homo sapiens, UniProt Q9Y2T6). The assay is described as follows: Agonist activity at human GPR55 expressed in Saccharomyces cerevisiae by beta-galactosidase reporter assay.
The target in assay [3] is T2, G-protein coupled receptor 55. The assay is described as follows: Agonist activity at human GPR55 expressed in CHOK1 cells at 10 uM by pathHunter beta-arrestin assay relative to LPI. It counts as cell-based. To be noted: CHO-K1. A digest of the protocol:
(§1)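 PathHunter eXpress GPR55 CHO-K1 β-arrestin kit run per the kit protocol, compounds screened at 10 μM. Luminescence read and expressed as percentage of the signal from bovine liver LPI at 1 μM. Mean with range of two experiments, each done in duplicate.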

In assay [4] the target is Cannabinoid receptor 1 (Homo sapiens) (UniProt P21554). The assay is described as follows: Agonist activity at CBR1 (unknown origin) assessed as [35S]GTPgammaS binding at 10 uM by […] assay relative to control. It counts as functional.
Assay [5] has as its target Cannabinoid receptor 2 (Homo sapiens) (UniProt P34972). The assay is described as follows: Antagonist activity at human CBR2 assessed as [35S]GTPgammaS binding at 10 uM by […] assay relative to control. The assay is classed as functional. More on the design: scale not given: the % may be the effect or the level left.
The target is the same in assay [6]. Description: Agonist activity at CBR2 (unknown origin) assessed as [35S]GTPgammaS binding at 10 uM by […] assay relative to control. The assay is classed as functional.
The target in assay [7] is T3, Fatty-acid amide hydrolase 1 (Homo sapiens) (UniProt O00519).
T3 sequence (whole entry): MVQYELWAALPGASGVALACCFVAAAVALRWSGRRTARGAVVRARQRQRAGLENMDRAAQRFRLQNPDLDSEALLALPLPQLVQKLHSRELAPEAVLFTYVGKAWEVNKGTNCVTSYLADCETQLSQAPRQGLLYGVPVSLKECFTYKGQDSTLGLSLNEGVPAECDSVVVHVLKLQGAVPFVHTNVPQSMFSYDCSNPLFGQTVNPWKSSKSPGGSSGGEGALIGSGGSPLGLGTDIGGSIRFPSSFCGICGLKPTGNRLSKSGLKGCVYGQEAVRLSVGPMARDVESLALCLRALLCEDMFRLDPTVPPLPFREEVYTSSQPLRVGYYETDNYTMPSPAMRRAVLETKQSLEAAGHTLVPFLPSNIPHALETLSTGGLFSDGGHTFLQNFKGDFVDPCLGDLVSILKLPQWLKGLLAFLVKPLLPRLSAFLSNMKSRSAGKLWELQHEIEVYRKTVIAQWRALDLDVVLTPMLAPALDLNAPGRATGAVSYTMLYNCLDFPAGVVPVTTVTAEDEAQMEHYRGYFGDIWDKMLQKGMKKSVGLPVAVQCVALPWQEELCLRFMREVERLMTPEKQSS
The assay is described as follows: Inhibition of human FAAH expressed in African green monkey COS-7 cell membranes using [3H]-AEA as substrate assessed as residual activity at 10 uM preincubated for 10 mins followed by substrate addition measured after 10 mins by liquid scintillation counting analysis relative to control. The gist of the method: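 Membranes of COS-7 cells overexpressing hFAAH, 1 μg protein per incubation. Substrate 20 μM AEA including 10 nM [3H]AEA (60 Ci/mmol). Compounds tested at 10 μM.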

Assay [8] concerns the target T4, Monoglyceride lipase (Homo sapiens) (UniProt Q99685).
T4 sequence (whole entry): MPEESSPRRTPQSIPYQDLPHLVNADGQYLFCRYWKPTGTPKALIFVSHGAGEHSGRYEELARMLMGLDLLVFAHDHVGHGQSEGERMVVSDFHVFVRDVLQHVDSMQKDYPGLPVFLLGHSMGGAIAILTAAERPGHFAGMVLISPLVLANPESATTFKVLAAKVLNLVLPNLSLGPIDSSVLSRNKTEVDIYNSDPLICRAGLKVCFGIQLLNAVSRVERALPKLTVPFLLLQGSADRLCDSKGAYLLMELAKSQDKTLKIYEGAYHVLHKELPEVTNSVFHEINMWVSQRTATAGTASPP
Description: Inhibition of human MGL expressed in […] cells using 2AG as substrate assessed as residual activity at 10 uM preincubated for 10 mins followed by substrate addition measured after 10 mins by HPLC analysis. It counts as cell-based. The gist of the method: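 Lysates of HEK cells overexpressing hMGL, 2.5 μg protein per incubation, substrate at 50 μM. Compounds tested at 10 μM.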

Assay [9] has as its target T5, Lysophosphatidylserine lipase ABHD12 (Homo sapiens) (UniProt Q8N2K0).
T5 sequence (whole entry): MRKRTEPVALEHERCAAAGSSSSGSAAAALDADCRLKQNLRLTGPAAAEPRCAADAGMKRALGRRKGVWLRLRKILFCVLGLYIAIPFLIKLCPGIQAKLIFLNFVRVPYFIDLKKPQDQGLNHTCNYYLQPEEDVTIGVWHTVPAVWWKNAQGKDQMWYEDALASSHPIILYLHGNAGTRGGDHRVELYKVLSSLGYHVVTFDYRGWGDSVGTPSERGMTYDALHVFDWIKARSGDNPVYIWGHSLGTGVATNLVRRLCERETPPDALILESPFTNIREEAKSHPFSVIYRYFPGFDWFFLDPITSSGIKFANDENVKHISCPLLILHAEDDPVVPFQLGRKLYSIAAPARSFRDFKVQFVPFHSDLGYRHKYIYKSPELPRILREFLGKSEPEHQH
The assay is described as follows: Inhibition of human ABHD12 expressed in […] cells using 2-AG as substrate assessed as glycerol liberation at 1 uM preincubated for 30 mins followed by 2-AG addition measured for 90 mins by fluorescent glycerol assay relative to control. It counts as cell-based. The arrangement: scale not given: the % may be the effect or the level left. A digest of the protocol: (§2)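 Lysates of HEK293 cells transiently overexpressing hABHD6 or hABHD12, 0.3 μg protein/well. Pretreated 30 min with DMSO or compound, then 2-AG added (12.5 μM final). Glycerol release coupled enzymatically to H2O2-dependent resorufin formation; fluorescence (ex 530/em 590 nm) followed kinetically for 90 min.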

Assay [10] addresses T6, Monoacylglycerol lipase ABHD6 (Homo sapiens) (UniProt Q9BV23).
T6 sequence (whole entry): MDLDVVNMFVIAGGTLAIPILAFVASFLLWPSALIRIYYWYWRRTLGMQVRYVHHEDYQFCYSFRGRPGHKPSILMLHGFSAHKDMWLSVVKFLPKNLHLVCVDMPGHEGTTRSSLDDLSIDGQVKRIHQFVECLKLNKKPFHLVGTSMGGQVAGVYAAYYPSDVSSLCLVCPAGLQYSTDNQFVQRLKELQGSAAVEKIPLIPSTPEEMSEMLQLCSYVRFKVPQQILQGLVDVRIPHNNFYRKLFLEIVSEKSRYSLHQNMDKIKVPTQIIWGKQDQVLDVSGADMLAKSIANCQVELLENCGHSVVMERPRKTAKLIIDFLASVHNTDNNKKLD
Description: Inhibition of human ABHD6 expressed in […] cells using 2-AG as substrate assessed as glycerol liberation at 1 uM preincubated for 30 mins followed by 2-AG addition measured for 90 mins by fluorescent glycerol assay relative to control. It counts as cell-based. The arrangement: scale not given: the % may be the effect or the level left. A digest of the protocol:
as §2

The target of assay [11] is T2, G-protein coupled receptor 55. Description: Agonist activity at human GPR55 expressed in CHOK1 cells at 10 uM by pathHunter beta-arrestin assay relative to control. As to conditions: CHO-K1. It counts as cell-based. The gist of the method:
as §1

Assay [12] shares this target. The assay is described as follows: Agonist activity at human GPR55 expressed in HEK293 cells assessed as calcium signalling at 10 uM by fura 2-based digital epifluorescence microscopy. The assay is classed as functional, cell-based.
For assay [13], the target named is Cannabinoid receptor 1 (Homo sapiens) (UniProt P21554). Description: Antagonist activity at human CBR1 assessed as [35S]GTPgammaS binding at 10 uM by radiometric assay relative to control. The arrangement: scale not given: the % may be the effect or the level left.

T2 sequence (Q9Y2T6 whole entry): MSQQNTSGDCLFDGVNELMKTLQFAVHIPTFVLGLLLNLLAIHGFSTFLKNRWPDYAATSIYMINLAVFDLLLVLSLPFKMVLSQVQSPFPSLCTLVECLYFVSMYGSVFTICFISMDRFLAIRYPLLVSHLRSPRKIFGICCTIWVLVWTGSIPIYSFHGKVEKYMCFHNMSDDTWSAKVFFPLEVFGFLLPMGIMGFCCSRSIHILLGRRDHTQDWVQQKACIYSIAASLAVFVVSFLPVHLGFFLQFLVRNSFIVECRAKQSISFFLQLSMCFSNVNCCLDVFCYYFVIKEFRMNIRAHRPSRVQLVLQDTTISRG
Cannabinoid receptor 2 (Homo sapiens), sequence (P34972 whole entry): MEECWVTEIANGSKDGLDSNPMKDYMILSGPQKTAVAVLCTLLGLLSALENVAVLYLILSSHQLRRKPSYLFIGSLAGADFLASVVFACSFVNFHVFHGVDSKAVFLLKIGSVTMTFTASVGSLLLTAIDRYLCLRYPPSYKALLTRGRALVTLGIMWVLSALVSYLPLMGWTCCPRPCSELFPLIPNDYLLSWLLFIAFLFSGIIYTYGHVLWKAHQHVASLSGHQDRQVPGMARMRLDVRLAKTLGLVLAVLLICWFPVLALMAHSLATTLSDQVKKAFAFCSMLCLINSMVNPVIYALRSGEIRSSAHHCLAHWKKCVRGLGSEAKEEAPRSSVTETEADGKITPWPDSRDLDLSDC
Cannabinoid receptor 1 (Homo sapiens), sequence (P21554 whole entry): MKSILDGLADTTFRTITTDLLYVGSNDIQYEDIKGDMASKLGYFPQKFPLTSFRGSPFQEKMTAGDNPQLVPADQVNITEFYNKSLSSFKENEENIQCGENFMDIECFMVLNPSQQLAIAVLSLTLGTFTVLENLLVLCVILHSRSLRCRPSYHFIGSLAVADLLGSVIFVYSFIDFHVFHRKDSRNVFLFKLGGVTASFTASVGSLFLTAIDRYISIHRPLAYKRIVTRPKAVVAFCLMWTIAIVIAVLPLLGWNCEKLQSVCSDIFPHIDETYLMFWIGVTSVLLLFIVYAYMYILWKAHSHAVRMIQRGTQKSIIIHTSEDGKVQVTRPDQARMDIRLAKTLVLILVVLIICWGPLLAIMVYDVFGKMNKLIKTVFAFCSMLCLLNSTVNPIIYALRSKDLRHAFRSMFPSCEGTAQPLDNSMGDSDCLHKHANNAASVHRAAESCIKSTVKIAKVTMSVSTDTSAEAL

In the case of `CS(=O)(=O)c1ccc(-c2ccc(F)cc2)c(C(=O)N2CCN(c3ccc(N)cc3F)CC2)c1`, in [1], the IC50 was 10000 nM. In assay [2], the midpoint of the response, the EC50, lay at 158 nM.
In turn, `COC(C)c1ccc(N2CCN(C(=O)c3cc(S(C)(=O)=O)ccc3-c3ccc(F)cc3)CC2)c(F)c1` (stereo not given) gave an IC50 in assay [1] of 20 nM. Moreover, the EC50 in assay [2] amounted to 316 nM.
For the compound `O=C(NC(=S)Nc1ccc(S(=O)(=O)NCc2ccc(I)cc2)cc1)c1ccc(-c2ccccc2)cc1`, the Activity came out at 107% in assay [3]; 100% in [4]; 95% in assay [5]; 95% in assay [6]; 93% in [7]; 98% in assay [8]. For the same compound, the Activity in assay [9] stood at 100%; in [10] it was 103%; in [11], 157%; in assay [13], 98%. Besides, in assay [12], the outcome was inactive.
